Published values from different studies.

COc1ccc(Nc2nc(-c3ccccn3)nc3ccccc23)cc1 — Papp (PAMPA; 10 µM, 3 h, pH 7.4): 36.3 ×10⁻⁶ cm/s
N=c1c2c(-c3ccccc3)c(-c3ccccc3)n(Cc3ccc(OC(F)(F)F)cc3)c2ncn1[C@H]1CC[C@@H](O)CC1 — Papp (PAMPA; 50 µM, 30 min): 1250 ×10⁻⁶ cm/s
Cn1ccnc1CNc1nc(-c2ccccn2)nc2ccccc12 — Papp (PAMPA; 10 µM, 3 h, pH 7.4): 27 ×10⁻⁶ cm/s
O=c1[nH]c2cc(-c3ccc(F)cc3)sc2c(=O)n1O — Papp (PAMPA; 10 µM, 5 h): 0.6 ×10⁻⁶ cm/s
c1ccc(-c2nc(NCc3nc4ccccc4o3)c3ccccc3n2)nc1 — Papp (PAMPA; 10 µM, 3 h, pH 7.4): 27.8 ×10⁻⁶ cm/s
CC[C@H](C)[C@@H]1NC(=O)[C@@H](Cc2ccccc2)OC(=O)CNC(=O)[C@H]([C@@H](C)CC)NC(=O)[C@@H](Cc2ccccc2)OC(=O)CNC1=O — Papp (PAMPA): 47 ×10⁻⁶ cm/s
COc1ccc(CCn2cnc3c(c(-c4ccccc4)c(-c4ccccc4)n3Cc3ccccc3)c2=N)cc1OC — Papp (PAMPA; 50 µM, 30 min): 1200 ×10⁻⁶ cm/s
CCN1CCc2c(sc3[nH]c(=O)n(O)c(=O)c23)C1 — Papp (PAMPA; 10 µM, 5 h): 0.08 ×10⁻⁶ cm/s
Cn1c(=O)c2c(ncn2C)n(C)c1=O — Papp (PAMPA; 200 µM, 5 h): 6.85 ×10⁻⁶ cm/s
CC(C)(C)Nc1ccnc(Nc2cccc(-c3cccnc3)c2)n1 — Papp (PAMPA; 50 nM, 30 min): 1990 ×10⁻⁶ cm/s
CCn1ncc2nc(-c3ccccn3)nc(N3CCC(c4ccccn4)C3)c21 (stereo not drawn) — Papp (PAMPA; 10 µM, 3 h, pH 7.4): 22 ×10⁻⁶ cm/s
CC(C)NCC(O)COc1cccc2ccccc12 (stereo not drawn) — Papp (PAMPA-BBB; 50 µM, 16 h, pH 7.4): 22.4 ×10⁻⁶ cm/s
Cc1c(C)n(Cc2ccccc2)c2ncn(C3CCOCC3)c(=N)c12 — Papp (PAMPA; 50 µM, 30 min): 1680 ×10⁻⁶ cm/s
c1ccc(-c2nc(NCc3ccco3)c3ccccc3n2)nc1 — Papp (PAMPA; 10 µM, 3 h, pH 7.4): 22.8 ×10⁻⁶ cm/s
Cc1cc(-c2ccc(Sc3cc(=O)n(O)c(=O)[nH]3)cc2)ccc1F — Papp (PAMPA; 10 µM, 5 h): 1.1 ×10⁻⁶ cm/s
Cc1csc2[nH]c(=O)n(O)c(=O)c12 — Papp (PAMPA; 10 µM, 5 h): 0.2 ×10⁻⁶ cm/s
CC(C)Nc1ccnc(Nc2cccc(-c3ccccn3)c2)n1 — Papp (PAMPA; 50 nM, 30 min): 2010 ×10⁻⁶ cm/s
COc1ccc(C(CO)Nc2ncnc3sc(-c4ccccc4)cc23)cc1 (stereo not drawn) — Papp (PAMPA): 240 ×10⁻⁶ cm/s
Cc1csc2c(=O)n(O)c(=O)[nH]c12 — Papp (PAMPA; 10 µM, 5 h): 0.1 ×10⁻⁶ cm/s
CCN1CC(=O)NC(CC(C)C)C(=O)N(C)C(C)C(=O)NC(CC(C)C)C(=O)N2CCCC2C(=O)N(CC2CCCCC2)CC(=O)NC(CC(C)C)C(=O)N(C)C(C)C(=O)NC(Cc2ccccc2)C(=O)N2CCCC2C1=O (stereo not drawn) — Papp (PAMPA): 18 ×10⁻⁶ cm/s
N#Cc1cccc(-c2nc(N3CCC(c4ccccn4)C3)c3ccccc3n2)c1 (stereo not drawn) — Papp (PAMPA; 10 µM, 3 h, pH 7.4): 36.9 ×10⁻⁶ cm/s
CC(C)Nc1ccnc(Nc2cccc(C(C)(C)C)c2)n1 — Papp (PAMPA; 50 nM, 30 min): 1600 ×10⁻⁶ cm/s
c1ccc(-c2nc(N3CCc4ncccc4C3)c3ccccc3n2)nc1 — Papp (PAMPA; 10 µM, 3 h, pH 7.4): 26 ×10⁻⁶ cm/s
c1cncc(-c2cccc(Nc3nccc(NC4CCNCC4)n3)c2)c1 — Papp (PAMPA; 50 nM, 30 min): 8.2 ×10⁻⁶ cm/s
O=C(Nc1ccn(Cc2ccc(O)cc2C(F)(F)F)n1)c1c(F)cccc1F — Papp (PAMPA): 36 ×10⁻⁶ cm/s
Cc1cccnc1CNc1nc(-c2ccccn2)nc2ccccc12 — Papp (PAMPA; 10 µM, 3 h, pH 7.4): 27.1 ×10⁻⁶ cm/s
c1cncc(-c2cccc(Nc3nccc(NC4CCC4)n3)c2)c1 — Papp (PAMPA; 50 nM, 30 min): 2050 ×10⁻⁶ cm/s
